# TRPC6 inh: inhibitors of mouse TRPC6 channel; B-score at 10 µM; AID 2553; 310,000 tested, 1.1% active; HEK293-TRPC6, membrane potential dye, ACh-evoked depolarization; stronger effect = lower value;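 active = B-score under library mean minus 3 SD, initial fluorescence not abnormally high, positive integrated signal ratio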;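 also: B-score derived from integrated fluorescence ratio over the kinetic read; more negative B-score means stronger inhibition of depolarization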
# TRPC4 agonist: TRPC4 (mouse) channel activation | Q9QUQ5 | HEK293 TRPC4beta/mu-opioid, Fluo4 calcium fluorescence; stronger effect = higher value | B-score at 10 µM | 310,000 tested, 0.49% active;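 active = B-score above 5 SD of library B-scores, and initial fluorescence ratio not above library mean plus 5 SD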;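 also: positive B-score marks a calcium rise read as TRPC4 activation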
# Target sequence (Q9QUQ5 whole entry, looked up): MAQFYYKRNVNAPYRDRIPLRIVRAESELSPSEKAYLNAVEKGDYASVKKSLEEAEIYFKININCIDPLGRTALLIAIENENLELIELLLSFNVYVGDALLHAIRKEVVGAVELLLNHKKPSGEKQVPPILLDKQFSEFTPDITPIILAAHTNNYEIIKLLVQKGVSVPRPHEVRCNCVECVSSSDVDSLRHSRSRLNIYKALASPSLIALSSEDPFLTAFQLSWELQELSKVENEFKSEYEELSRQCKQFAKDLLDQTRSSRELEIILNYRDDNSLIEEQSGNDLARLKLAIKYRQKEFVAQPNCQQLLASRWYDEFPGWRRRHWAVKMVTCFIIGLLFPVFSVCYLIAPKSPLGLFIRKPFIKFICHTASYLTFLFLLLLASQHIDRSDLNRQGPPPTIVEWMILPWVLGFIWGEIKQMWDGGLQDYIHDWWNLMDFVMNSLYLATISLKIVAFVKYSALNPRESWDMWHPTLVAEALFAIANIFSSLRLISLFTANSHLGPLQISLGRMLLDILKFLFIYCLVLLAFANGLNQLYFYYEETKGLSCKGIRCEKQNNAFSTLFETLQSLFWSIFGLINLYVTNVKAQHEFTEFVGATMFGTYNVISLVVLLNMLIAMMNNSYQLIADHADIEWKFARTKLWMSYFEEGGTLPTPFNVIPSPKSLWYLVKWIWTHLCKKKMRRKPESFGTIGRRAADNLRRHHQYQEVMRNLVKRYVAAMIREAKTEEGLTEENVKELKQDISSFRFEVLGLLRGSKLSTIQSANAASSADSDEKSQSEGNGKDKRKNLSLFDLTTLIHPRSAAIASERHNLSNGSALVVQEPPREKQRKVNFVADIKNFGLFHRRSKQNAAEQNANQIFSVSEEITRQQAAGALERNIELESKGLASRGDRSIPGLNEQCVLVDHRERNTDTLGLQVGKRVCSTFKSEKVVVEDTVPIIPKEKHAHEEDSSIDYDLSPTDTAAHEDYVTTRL
#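 Technique: kinetic Fluo4 calcium fluorescence; Test system: TRPC4beta and mu-opioid receptor HEK293 stable cells; Measure: B-scored integrated calcium fluorescence ratio; Benchmarks: low control buffer alone, high control maximal DAMGO; Schedule: 45 min room-temperature Fluo4 loading, 110 s read.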
# TRPC4 inh: inhibitors of mouse TRPC4 channel | B-score at 10 µM | HEK293 TRPC4beta/mu-opioid, DAMGO-evoked Fluo4 calcium flux; stronger effect = lower value | 300,000 tested, 0.39% active | AID 2247;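 active = B-score over 3 SD under the library average, no early fluorescence shift, positive overall ratio signal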
#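 Assay system – HEK293 line stably carrying TRPC4beta and mu-opioid receptor · Doses – single dose · Detection – Fluo4 calcium-dye fluorescence, kinetic read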
# TRPC6 act: activators of mouse TRPC6 channel; Q61143; HEK293-TRPC6 membrane potential dye fluorescence; stronger effect = higher value; B-score at 10 µM; 310,000 tested, 0.13% active; AID 2550;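 active = B-score of the integrated fluorescence ratio above library mean plus 3 SD, and starting fluorescence ratio within library mean plus 5 SD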;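 also: higher score means more depolarization so channel activation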
# TRPC4 PAM: allosterically enhances the mouse TRPC4 cation channel; Q9QUQ5; HEK293 TRPC4beta/mu-opioid, DAMGO EC20, Fluo-4 Ca2+ flux; stronger effect = higher value; B-score at 10 µM; 310,000 tested, 0.42% active;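 active = B-score of calcium response area above 5 SD of library B-scores, with initial fluorescence ratio within 5 SD of library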;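 also: B-score of integrated fluorescence ratio over time as area under calcium response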
# Kir21 block: inhibitors of mouse Kir2.1 inward-rectifier potassium channel | P35561 | HEK293-Kir2.1, FluxOR thallium flux fluorescence; stronger effect = lower value | B-score at 10 µM | 310,000 tested, 0.85% active;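 active = fluorescence ratio B-score at or below minus 3 SD of library scores, with starting-brightness B-score within 2 SD, cut at about -4.2 in these data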;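 also: channel flux triggered by added potassium and thallium sulfate stimulus; B-score of peak minus minimum fluorescence over baseline after thallium stimulus; more negative B-score means stronger Kir2.1 block with less thallium influx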
# * = called active by the depositor; i = inactive; . = no result given. In the library only some 2.9% were active in any assay of this set; here they are far more common.
SMILES,TRPC6 inh,TRPC4 agonist,TRPC4 inh,TRPC6 act,TRPC4 PAM,Kir21 block
Cc1ccc2nc(Cl)c3cc(C(=O)N(CCN(C)C)Cc4ccco4)sc3c2c1,i,54*,i,i,i,-4.5*
CCCN(CCC(=O)Nc1ccccc1F)CC1CC1,i,i,i,i,i,0.16
Cc1nn(-c2cccc(Cl)c2)c2nc(C(F)(F)F)[nH]c(=O)c12,i,i,-8*,i,i,-0.28
CCCN(CCC)CCCNC(=O)c1cc2cc3ccc(Cl)cc3nc2o1,i,53*,i,i,i,0.69
O=C(Oc1ccc(C(=S)N2CCOCC2)cc1Cl)c1ccccc1F,i,i,i,i,i,-5.8*
COC(=O)C1=C(COc2ccccc2)NC(=O)NC1c1ccc2ccccc2c1 (configuration not stated),i,45*,i,i,i,-0.68
O=C(c1ccc2c(c1)OCCO2)N1CCN(c2ncc(C(F)(F)F)cc2Cl)CC1,i,49*,i,i,i,1.4
CC(=O)NS(=O)(=O)c1ccc(NC(=O)CCC(=O)Oc2ccc(C)cc2)cc1,i,i,i,i,11*,0.64
C#CCNC(=O)C1=C[C@@H](c2ccccc2)C[C@@H](OCc2ccc(CO)cc2)O1,i,i,i,i,i,-5.6*
CCSc1nsc(NC(=O)Nc2ccccc2F)n1,i,i,i,i,i,-0.48
CC1=C(C(=O)OC(C)C)C(c2cn(-c3ccccc3)nc2-c2cccs2)NC(=O)N1 (configuration not stated),i,i,i,i,13*,1.3
CN(Cc1nc(-c2ccc3c(c2)OCO3)no1)CC1(N2CCOCC2)CCCCC1,i,i,i,i,35*,1.9
CCCCN(C(=O)CCC(=O)Nc1cc(C)on1)C(C(=O)NC1CCCC1)c1ccccc1OCC (configuration not stated),i,i,i,i,i,0
CCc1ccc(NC(=O)CSc2nc(=O)n(CCN(C)C)c3c2CCCC3)cc1,i,i,i,i,i,0.05
Cc1ccc2nc(NS(=O)(=O)c3cn(C)nc3C)sc2c1,i,i,i,i,i,0.08
O=C(O)CC(c1ccccc1)N1C(=O)c2ccccc2C1=O (configuration not stated),i,i,i,i,i,0.06
Cc1ccc(Cn2c(Cc3ccccc3)nc3ccccc32)cc1,i,i,-6*,i,i,-1.6
CCOC(=O)C1CCN(C(=O)c2ccccc2NS(=O)(=O)c2ccc(F)cc2)CC1,i,i,i,i,i,1
CC(COc1ccccc1)N1CCC(CO)(Cc2ccccc2)CC1 (configuration not stated),i,i,-9*,i,i,-0.63
CC(NC(=O)Cc1cccs1)C(c1cccs1)N1CCN(c2ccccc2)CC1 (configuration not stated),i,i,i,i,i,0
CN(C)C(CNc1ncnc2sc3c(c12)CCCC3)c1ccco1 (configuration not stated),i,121*,i,i,i,1.4
Cc1ccc2cc(CN(CCN3CCOCC3)C(=O)NCc3ccccc3)c(=O)[nH]c2c1C,i,i,i,i,i,-0.6
Clc1ccc(OCCNCCc2ccccc2)cc1,i,98*,i,i,i,-1.9
CCOC(=O)C1(CCCc2ccccc2)CCN(Cc2cn(CC)nc2C)CC1,i,124*,i,i,i,-1.1
O=C(NCCCN1CCCC1=O)Nc1ccc(Br)cc1Cl,i,i,i,i,i,-0.37
SMILES,TRPC6 inh,TRPC4 agonist,TRPC4 inh,TRPC6 act,TRPC4 PAM,Kir21 block
C/C(=N\NC(=O)c1c(C)nc2ccccn12)c1ccc(C(C)(C)C)cc1,i,i,i,i,i,1.1
O=C(COc1ccc(Br)cc1Cl)NC1CCN(Cc2ccccc2)CC1,i,i,i,i,i,-10*
CC1CCN(CCCCOc2ccc(C(=O)c3ccccc3)cc2)CC1,i,i,i,i,i,-5.5*
OCC1(Cc2ccc(F)cc2F)CCCN(Cc2ccc(Cl)cc2)C1 (configuration not stated),i,i,i,i,i,-9.4*
COc1ccc(S(=O)(=O)NN(C)c2ncc(C(F)(F)F)cc2Cl)cc1,i,i,i,i,i,-8*
NC(=S)Nc1cccc2cc3ccccc3cc12,i,i,i,i,i,-0.69
Cc1cccc(NC(=O)Cn2c(C)c(C#N)c3ccccc32)c1C,i,i,i,i,i,0.03
C=CCn1c(SCC(=O)c2ccc(NS(=O)(=O)c3ccccc3)cc2)nnc1-c1cccs1,i,i,i,i,18*,-0.1
Cc1ccc(C2=NC(C(F)(F)F)(C(F)(F)F)c3c(n(-c4ccc(F)cc4)c(=O)[nH]c3=O)N2)cc1,i,i,i,i,12*,0.58
C=CCn1c(SC(C)C#N)nc2sc(CC)cc2c1=O (configuration not stated),i,i,.,i,i,-1.6
COc1ncccc1-c1nnn(-c2ccccc2)n1,i,i,i,i,i,0.18
Cc1ccc(C(CNS(=O)(=O)c2ccc([N+](=O)[O-])cc2)N2CCN(C)CC2)cc1 (configuration not stated),i,i,-6*,i,i,-1.1
Cc1ccc(NC(=O)C(C)SCc2nc3sc(C)c(C)c3c(=O)[nH]2)nc1 (configuration not stated),i,i,i,i,i,-1.2
S=c1[nH]c2ccc(Cc3ccc4[nH]c(=S)[nH]c4c3)cc2[nH]1,i,i,i,i,i,2.4
COc1ccc(N2CCN(c3cc(C)c4ccc(O)cc4n3)CC2)cc1,i,i,i,i,i,1.4
O=C(O)c1cn(-c2ccc(F)cc2)c2cc(Cl)c(F)cc2c1=O,i,i,i,i,i,-1.3
CC(OC(=O)c1ccc(Cl)nc1)C(=O)NCc1ccc2c(c1)OCO2 (configuration not stated),i,i,i,i,i,1.6
Cc1ccc(NC(=O)N2CCCC2C(=O)NCCc2ccccc2)cc1 (configuration not stated),i,i,-6*,i,i,0.78

# Source: PubChem BioAssay (Johns Hopkins Ion Channel Center)
